One series is filed under the species Canis familiaris. Nature of the series: Half life time was observed by 50% conversion to compound 1 in dog plasma. It is filed as ADME, Canis lupus familiaris. Conditions: in vitro. The method in brief:
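Prodrug with internal standard diluted 1:100 from stock in 0.05 M NaH2PO4/0.1% H3PO4 into fasted canine plasma, held at 37 °C. Conversion to parent followed by HPLC; half-life of drug consumed.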

The species named for another series is Mustela putorius furo. Nature of the series: Increased contractile force of ferret papillary muscle. It is filed as functional, Muscle tissue. Summed up:
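Isolated ferret papillary muscle, 30-min preincubation with compound; value is the concentration (μM) giving a 20% increase in contractile force. Mean of at least two determinations, with and without 1 μM propranolol co-administration.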

The nature of series [1]: Half life time was observed by 50% conversion to compound 1 at pH 1.5. It is filed as ADME. The method in brief:
(§1)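 Aliquots taken at set intervals; prodrug, parent and internal standard quantified by reversed-phase HPLC with UV detection (alkyl phenyl column, 50 °C, phosphate/CH3CN gradient). t1/2 of drug consumed; mean of at least two determinations.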

A short description of series [2]: Partition coefficient was determined in an octanol/ pH 7.4 phosphate buffer system. It is filed as physicochemical. Conditions: octanol/water.
A short description of series [3]: Half life time was observed by 50% conversion to compound 1 at pH 7.4. It is filed as ADME. The method in brief:
as §1

Series [4] is described as follows: Solubility was measured in pH 7.4 phosphate buffer. It is filed as physicochemical. The method in brief: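 Solubility in pH 7.4 phosphate buffer, quantified by HPLC.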
Series [5] can be described thus: Inhibition of c-AMP phosphodiesterase.

SMILES strings stand for the structures. Converted amounts (≈) assume the structure as drawn.

The term solubility denotes how much of the substance goes into solution per volume. A low value points to a poorly soluble substance. As a reminder, the IC50 is the point on the concentration scale where inhibition reaches its midpoint.

On to `CCc1nc(O)n(C(C)=O)c1C(=O)c1ccc(-n2ccnc2C)cc1`, for which the T1/2 was found to be 0.5 h in the series filed under Canis familiaris, 21 h in series [1] and 8 h in series [3]. Also, the C20 in the series filed under Mustela putorius furo came out at 0.2 µM. The same compound gave a Partition coefficient in series [2] of 26. This compound also displayed a solubility in series [4] of 40 µM (≈ 13.5 µg/mL).

With `CCc1nc(O)n(C(=O)Cc2ccccc2)c1C(=O)c1ccc(-n2ccnc2C)cc1`, the C20 in the series listed under Mustela putorius furo came to 0.2 µM. Also, the T1/2 in series [1] was found to be 39 h; in series [3], 1.5 h. Also, the solubility in series [4] came out at 25 µM (≈ 10.4 µg/mL).

For `CCc1nc(O)n(C(=O)c2ccccc2)c1C(=O)c1ccc(-n2ccnc2C)cc1`, the T1/2 in the series listed under Canis familiaris came out at 0.633 h; in series [1], 263 h; in series [3] it was 25 h. Moreover, the C20 in the series listed under Mustela putorius furo amounted to 0.2 µM. The Partition coefficient in series [2] turned out to be 92. Besides, the half-inhibitory concentration (IC50) in series [5] came to 157 µM. Further, in series [4], the concentration in solution (solubility) came to 23 µM (≈ 9.21 µg/mL).

Take `CCC(=O)n1c(O)nc(CC)c1C(=O)c1ccc(-n2ccnc2C)cc1`: the figures for the T1/2 (in the series listed under Canis familiaris; in series [1]; in series [3]) were 0.5 h, 17 h and 6 h, respectively. Moreover, the C20 in the series listed under Mustela putorius furo is 0.3 µM. In series [2], this compound returned a Partition coefficient of 52. In series [4], this compound displayed a solubility of 30 µM (≈ 10.6 µg/mL).

As to `CCc1nc(O)n(Cc2ccccc2)c1C(=O)c1ccc(-n2ccnc2C)cc1`, in the series filed under Mustela putorius furo, the C20 was found to be 13 µM.

On to `CCc1[nH]c(O)nc1C(=O)c1ccc(-n2ccnc2C)cc1`, for which, in the series filed under Mustela putorius furo, the C20 came to 0.5 µM. In addition, the Partition coefficient in series [2] worked out at 7. In series [4], this compound gave a solubility of 44 µM (≈ 13 µg/mL).

With `CCc1nc(O)n(C(=O)C(C)C)c1C(=O)c1ccc(-n2ccnc2C)cc1`, the results for the T1/2 (in the series listed under Canis familiaris; in series [1]; in series [3]) were 0.783 h, 132 h and 8 h, respectively. Further, the C20 in the series listed under Mustela putorius furo was 0.3 µM. Further, the Partition coefficient in series [2] is > 200. In series [4], this compound displayed a solubility of 10 µM (≈ 3.66 µg/mL).
